High-throughput results deposited in PubChem BioAssay by Sanford-Burnham Center for Chemical Genomics.
Shown are actives, neighbours in structure and some others; about 3% of the full set was active somewhere.
SENP8 block-1 – inhibitors of human SENP8 protease; Q96LD8; recombinant SENP8, Nedd8 substrate fluorescence; inhibition, % at 20 µM; 0.64% of 360,000 active; AID 602440; in the data active means inhibition mostly above about 40%, no sharp cut-off; inactive means mostly below about 27%
SENP7 block – SENP7 protease inhibition | inhibition, % at 5 µM | recombinant SENP7, Z-RLRGG-aminoluciferin luminescence, 40 min | Q9BQF6 | 1.5% of 330,000 active;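 active means inhibition above about 50% at the single test dose, limit read from the data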;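 further: plate controls were DMSO with enzyme for no effect and no enzyme buffer wells for full effect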
UBC13 inh – inhibitors of human UBC13 polyubiquitin chain formation; TR-FRET; AID 485273; 0.47% of 330,000 active; inhibition, % at 20 µM; P61088; in the data active means inhibition above about 45%, passing the limit was not always enough
Target sequence (P61088 whole entry, looked up): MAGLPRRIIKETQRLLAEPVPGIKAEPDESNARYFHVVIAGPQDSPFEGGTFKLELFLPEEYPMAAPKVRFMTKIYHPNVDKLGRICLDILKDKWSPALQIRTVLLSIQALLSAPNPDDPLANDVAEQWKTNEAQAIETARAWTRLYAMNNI
SENP6 inh – SENP6 protease inhibition; Recombinant SENP6 catalytic domain, aminoluciferin luminescence; inhibition, % at 10 µM; 1.8% of 330,000 active; AID 2599;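 active means inhibition above about 50% at the single tested dose, limit read from the data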;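 further: plate controls were DMSO wells with enzyme for no effect and DMSO wells lacking enzyme for full effect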
Target sequence (Q9GZR1 628-1112 limits assumed): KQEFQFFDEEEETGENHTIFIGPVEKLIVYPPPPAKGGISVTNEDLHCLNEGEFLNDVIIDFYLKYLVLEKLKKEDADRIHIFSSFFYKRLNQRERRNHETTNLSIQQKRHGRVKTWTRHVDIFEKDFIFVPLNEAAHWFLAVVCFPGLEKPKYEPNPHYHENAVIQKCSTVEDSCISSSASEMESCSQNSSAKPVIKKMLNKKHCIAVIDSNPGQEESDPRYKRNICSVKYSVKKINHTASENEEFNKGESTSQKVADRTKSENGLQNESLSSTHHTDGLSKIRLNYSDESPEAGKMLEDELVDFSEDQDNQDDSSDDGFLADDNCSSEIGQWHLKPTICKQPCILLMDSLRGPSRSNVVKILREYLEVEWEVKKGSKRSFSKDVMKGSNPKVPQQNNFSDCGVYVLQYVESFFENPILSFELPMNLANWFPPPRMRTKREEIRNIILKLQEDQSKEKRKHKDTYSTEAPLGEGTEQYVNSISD
Apaf-1 inh – inhibitors of human Apaf-1 apoptosome; O14727; reconstituted apoptosome caspase-3 activity, DEVD-Rh110 fluorescence; inhibition, % at 20 µM; 0.71% of 330,000 active; AID 489030; active means inhibition of at least 40% at 20 µM;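 further: plate controls were DMSO wells for no effect and DEVD-CHO caspase inhibitor wells for full effect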
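Assay system – apoptosome proteins · Medium – Hepes buffer, pH 7.5 · Also added – cytochrome c with DEVD-Rh110 · Timing – 30 min compound preincubation, 50 min activation, room temperature · Detection – Rh110 fluorescence, excitation 480 nm, emission 540 nm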
SENP8 block-2 – SENP8 protease inhibition | inhibition, % at 10 µM | 1.2% of 330,000 active | purified SENP8, Z-RLRGG-aminoluciferin cleavage, luminescence | Q96LD8; in the data active means inhibition above about 50%
Apaf-1 inh conf – Apaf-1 inhibition, single-dose confirmed; shares compounds with Apaf-1 inh; reconstituted apoptosome, caspase-3 DEVD-Rh110 fluorescence; inhibition, % at 20 µM; 25% of 1,800 active; AID 504614;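 active means mean inhibition of at least 40% at 20 µM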;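 further: plate controls were DMSO wells for no effect and DEVD-CHO caspase inhibitor control wells for full effect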
Rh110 quench – interferes with Rh110 fluorescence, flagging false Apaf-1 inhibitors | shares compounds with Apaf-1 inh | Rh110 fluorescence interference, quenched caspase reaction | activation (fluorescence interference), % at 20 µM | 1,800 tested, under 10 active | AID 504615;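 active means signal rise of 40% or more at 20 µM, treated as a fluorescence artifact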
Fluor interf inh – counter-screen for Apaf-1 inhibitors: fluorescence interference, dose response. shares compounds with Apaf-1 inh. fluorescence interference counterscreen, Apaf-1 assay format. IC50, µM. 460 tested, under 10 active. AID 588538; call rule not given here
* = called active by the depositor; i = inactive; · = not tested or not shown.

SMILES | SENP8 block-1 | SENP7 block | UBC13 inh | SENP6 inh | Apaf-1 inh | SENP8 block-2 | Apaf-1 inh conf | Rh110 quench | others
O=C(Nc1ccccc1F)c1ccc(CSc2ccccc2)o1 | 18 | 7 | 4 | 29 | 0 | -4 | · | ·
CN(C)C(=S)Nc1ccc(S(=O)(=O)N2CCCCC2)cc1 | -3 | -2 | 4 | -16 | 5 | 7 | · | ·
Cc1ccc(C)c(NC(=O)CN(C)C(=O)c2cccc(S(=O)(=O)N3CCN(Cc4ccccc4)CC3)c2)c1 | 2 | 17 | 2 | -9 | 41* | -8 | 37 | 0
CC(C)c1ccc(/C=N/NC(=O)c2cccc(Cl)c2)cc1 | 0 | · | · | · | · | · | · | ·
Cc1ccc(-c2nnc(SCC(=O)N/N=C/c3c(C)nn(-c4ccccc4)c3C)n2-c2ccccc2)cc1 | 13 | 6 | -1 | 3 | 31 | 1 | · | ·
Cc1[nH]n(C(N)=S)c(=O)c1N=Nc1ccc2ccccc2c1 | 6 | · | · | · | · | · | · | ·
Cc1ccc(S(=O)(=O)N2CCN(C(=O)COC(=O)c3ccc([N+](=O)[O-])o3)CC2)c(C)c1 | 37 | 15 | -1 | 11 | 59* | 13 | 22 | 8
CCN1CCCC1CNC(=O)c1cc2c(-c3ccc(Cl)cc3)nn(C)c2s1 (centres undefined) | -407 | -7 | 41 | -6 | 49* | -17 | 11 | 13
Cc1cccc(NC(=O)CN2CCN(C(=O)c3oc4c(Cl)cccc4c3C)CC2)c1C | 6 | -9 | -3 | -10 | 70* | -11 | 17 | 8
COc1cccc(CN(C)C(=O)c2cc(S(=O)(=O)NCc3ccccc3)ccc2C)c1OC | 13 | -7 | 10 | -9 | 29 | -4 | · | ·
N=c1n(CC(=O)c2ccc(Br)s2)c2ccccc2n1Cc1ccccc1 | 13 | -4 | 18 | -11 | 42* | -10 | 23 | 7
CC(C)c1ccc(NC(=O)C2C3C=CC4(O3)C2C(=O)N(CCCN2CCCCC2)C4C(=O)NC2CCCCC2)cc1 (centres undefined) | 4 | -2 | 3 | -22 | 3 | -4 | · | ·
c1csc(Cc2nn3c(-c4n[nH]c5c4CCC5)nnc3s2)c1 | -10 | 16 | -8 | 6 | 41* | 4 | 34 | 7
c1ccc(-c2sc3ccccc3c2-c2ccc(OCCN3CCCCC3)cc2)cc1 | -20 | -1 | 43 | -5 | 52* | -4 | 6 | 9
Cc1ccc(S(=O)(=O)/N=C2\C=C(Nc3cccc(C(=O)O)c3)C(=O)c3ccccc32)cc1 | 83* | 64* | -185 | 91* | 94* | 93* | 98* | 9 | Fluor interf inh=>100
COC(=O)c1c[nH]n2c(=O)cc(C)nc12 | 2 | 7 | -2 | -3 | -9 | -4 | · | ·
Cc1ccc(-n2c(SC3CCOC3=O)nc3ccccc3c2=O)cc1 (centres undefined) | · | 5 | 1 | -4 | -6 | 4 | · | ·
COc1ccc(Nc2ncnc3sc(C)cc23)c(OC)c1 | -2 | 7 | 2 | -17 | -7 | 3 | · | ·
COCCCNC(=O)/C=C1\Sc2ccccc2N(Cc2ccccc2F)C1=O | -238 | -7 | -18 | -11 | 11 | -13 | · | ·
CN(Cc1ccccc1)C(=O)c1cc2cc(F)ccc2[nH]1 | -16 | 2 | 11 | 5 | 11 | 9 | · | ·
O=C1c2ccccc2C(=O)c2c1oc(C(F)(F)F)c2C(=O)c1ccccc1 | 73* | 50 | -41 | 77* | 79* | 59* | 85* | 1 | Fluor interf inh=>100
CCN1CCN(CCNC(=O)c2ccc(/C=C3\Sc4ccccc4N(Cc4ccccc4F)C3=O)cc2)CC1 | -65 | 7 | 38 | -9 | 41* | -2 | 27 | 6
CCOC(=O)c1cnc(-n2nc(C)cc2C)nc1NC1CCCCC1 | -89 | 2 | 16 | -3 | 42* | 6 | 19 | -3
CCCCCc1cc(=O)oc2c(C(CCN3CCCCC3)c3ccc4c(c3)OCO4)c(OC)cc(OC)c12 (centres undefined) | -169 | -1 | 13 | -9 | 66* | -17 | 39 | 18
CCc1ccccc1NC(=O)CCNS(=O)(=O)c1cc(Br)cnc1N | -21 | 1 | 11 | -15 | 49* | -1 | 12 | 9
SMILES | SENP8 block-1 | SENP7 block | UBC13 inh | SENP6 inh | Apaf-1 inh | SENP8 block-2 | Apaf-1 inh conf | Rh110 quench | others
COc1cc(C=C2CN(C)C(=O)C2=O)ccc1O | 20 | · | · | · | · | · | · | ·
Cc1ccc(Oc2nc(CN3CCOCC3)nc3sc4c(c23)CCC(C)C4)cc1 (centres undefined) | -4 | 6 | 10 | -13 | 41* | -5 | 21 | 14
CN(C)CCCNC(=O)C[C@H]1C[C@H](C(=O)N2CCCCC2)[C@@]2(CCc3ccccc3)c3[nH]c4cc(-c5ccco5)ccc4c3CCN2C1=O | -301 | -1 | · | · | 72* | · | 28 | 11
CN1CCC[C@@H]1CCNC(=O)c1c(-c2ccc3c(c2)OCO3)noc1-c1ccsc1 | -8 | -1 | 6 | -14 | 40* | -13 | 11 | 8
Cc1ccc(N(CC2CO2)S(=O)(=O)c2ccc([N+](=O)[O-])cc2)cc1 (centres undefined) | 10 | 2 | 2 | -28 | 12 | 5 | · | ·
Cc1ccc(NC(=O)CN2C(=O)S/C(=C/c3ccc(-c4cc(C(=O)O)ccc4C)o3)C2=O)cc1C | -229 | -7 | -21 | -6 | 42* | -3 | 38 | 10
Nc1ccc(N=Nc2ccccc2)cc1[N+](=O)[O-] | 26 | · | · | · | · | · | · | ·
Cc1ccc(S(=O)(=O)C(C#N)c2nc3ccccc3nc2N2CCCC2)cc1 (centres undefined) | i | 42 | -36 | 73* | 77* | 77* | 21 | 6
CC(C)N=c1scc(-c2cccs2)n1/N=C/c1ccc(O)c(O)c1O | 30 | 4 | -20 | 4 | 34 | 9 | · | ·
COc1ccc2[nH]c3c(c2c1)CCN1C(=O)C(CC(=O)NCCC2=CCCCC2)C[C@H](C(=O)N2CCOCC2)[C@@]31CCC1CCCC1 (some centres undefined) | 8 | 4 | · | · | 44* | · | 29 | 16
COc1ccc2c(c1O)C(=O)c1ccccc1C2=O | · | 10 | -56 | 4 | -6 | 5 | · | ·
Fc1ccc(-[n+]2nc(Nc3ccccc3)sc2-c2c3ccccc3cc3ccccc23)cc1 | -66 | -6 | -8 | -30 | 42* | -34 | 15 | 4
OC(Cc1cccc(Br)c1)c1ncc(-c2ccccc2C(F)(F)F)[nH]1 (centres undefined) | -20 | · | · | · | · | · | · | ·
